Paper PMC8639468 (The Journal of Biological Chemistry, 2021)
Where no end group is shown, it is not given here.

Test system: not listed separately
Assay: MTT cytotoxicity assay
Assay type: cell-based
Details: human, HeLa cells
How it was run: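 HeLa cells (1×10^4/well) grown 24 h, then exposed to serially diluted peptides for 1 h at 37 °C. Peptide removed; MTT added (5 mg/ml stock in PBS) in fresh medium for 4 h at 37 °C. Formazan dissolved in DMSO and read at 490 nm. Lethality = (Acon − A)/(Acon − Abl), using untreated cells and cell-free blank. IC50 from semilog curves, three independent measurements.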

With ILILAAKLAKALKKEAKALK-NH2 [LP4] as the substance, how does the IC50 at 1 h read?
The IC50 at 1 h was greater than 128 µM.

With ILILAAKLLKALKKEAKLLK-NH2 [LP3] as the substance, how does the IC50 at 1 h read?
Its IC50 at 1 h is 12.5 µM.

Which IC50 at 1 h does the source give for ILILAAKLLKLLKKELKLLK-NH2 [LP2] here?
The IC50 at 1 h was 1.3 µM.

With ILILILAAKLAKALKKEAKALK-NH2 [LP5] as the substance, how does the IC50 at 1 h read?
Its IC50 at 1 h is 13 µM.

Which IC50 at 1 h does the source give for KLLKLLKKELKLLK-NH2 [LP1] here?
The IC50 at 1 h was greater than 128 µM.

Test system: HeLa cells
Assay: Saporin cytosolic delivery, MTT lethality
Assay type: cell-based
Details: SAP 10, 20, 50 μg/ml alone, 60 min
How it was run: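 HeLa seeded at 1×10^4 cells/well and grown 24 h. Cells exposed to saporin, with or without vehicle peptide, for 1 h at 37 °C. After two PBS washes, cells kept in DMEM for 6 h at 37 °C. Viability read by MTT: formazan in DMSO at 490 nm, lethality calculated against untreated cells and cell-free blank.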

With “SAP: membrane-impermeable ribosome-inactivation protein, 28.6 kDa cargo” as the substance, how does the “cell survival with saporin alone” value read?
Its value is “barely affected”.
